pIC50: −log10 of the molar value. Activity calls are given as the source filed them. No cut-off for these calls is given here.
How the values were obtained:
HL2/3 = experiment: Inhibition of HIV gp41 activity assessed as inhibition of TZM-bl and HL2/3 cell fusion at 100 uM after 6 hrs by luciferase reporter assay; assay type: cell-based; conditions: Human immunodeficiency virus
Procedure, shortened: (§1)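 TZM-bl target cells (2.5×10^4/well) were seeded; 24 h later HL2/3 effector cells (5.0×10^4/well, […]) were added together with compound diluted in DMSO to a final 100 µM. After 6 h, Tat-driven LTR-luciferase luminescence (fusion) and cell viability were read in a combined reporter/viability kit. Six replicates; ANOVA with Tukey post hoc test against untreated co-culture.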

[1] = Cytotoxicity against human TZM-bl cells at 100 uM; assay type: cell-based; procedure, shortened: as §1
[2] = Cytotoxicity against human HL2/3 cells at 100 uM; assay type: cell-based; conditions: hl2/3, 100 µM; procedure, shortened: as §1
[3] = Inhibition of HIVgp41 activity assessed as inhibition of TZM-bl and HL2/3 cell fusion after 6 hrs by luciferase reporter assay; assay type: cell-based; conditions: Human immunodeficiency virus 1, HL2/3, 6 h
Procedure, shortened: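 Dose-response runs of the TZM-bl/HL2/3 co-culture luciferase fusion assay over a range of concentrations. Viability signal was scaled to the maximal signal (fraction of maximal proliferation). Each well's fusion luminescence was divided by that fraction, background was subtracted, and values were normalized to fraction of maximal effect. IC50 was taken from curve fitting.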

[4] = tested on: Human immunodeficiency virus; experiment: Inhibition of HIVgp41 activity assessed as fluorescence intensity at 800 uM by FRET assay relative to 40 uM bithionol

Row | pIC50 [3] | Activity [4] | SMILES | Activity (HL2/3) | Activity [1] | Activity [2]
1 | 4.25 | inactive | CCn1c(SCC(=O)N/N=C/c2cccc(Oc3ccccc3)c2)nnc1-c1ccc(OC)cc1 | Active | Non-toxic | Non-toxic
2 | 4.23 | inactive | COc1ccc(-c2cc(C(=O)NCc3ccc(Cl)cc3)n[nH]2)cc1S(=O)(=O)N1CCOCC1 | Active | Non-toxic | Non-toxic
